Measurements published in ChEMBL document CHEMBL1122301, “Bioisosteric design of conformationally restricted pyridyltriazole histamine H2-receptor antagonists” (J Med Chem, 1983).
Values belong to the molecule of their own block, whether it stands above or below them. Activity calls are given as the source filed them. The calls are words filed in the database; no cut-off is given here.

Columns and labels:
[1] = biological target: Histamine H2 receptor (Cavia porcellus) (UniProt P47747); assay: Antagonistic activity against histamine H2 receptor from guinea pig atrium; activity KB (Dissociation Constant) is negative; format: functional, tissue-based; details: Cardiac atrium
Canis familiaris [2] = assay: Acid antisecretory activity against pentagastrin-stimulated Heidenhain pouch dogs at a dose of 5 mg/kg after intravenous administration; format: functional, Canis lupus familiaris
Procedure, shortened: (§1)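 Pentagastrin was infused iv into a leg vein of fasted, conscious Heidenhain pouch dogs to give near-maximal acid output. Juice was collected every 30 min, ten collections in all, and acid was titrated (1.0 mL to pH 7.4, 0.1 N NaOH). The single iv dose was given at 90 min. Percent inhibition was the lowest post-dose acid output compared with the mean output just before dosing.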

Canis familiaris [3] = assay: Acid antisecretory activity against pentagastrin-stimulated Heidenhain pouch dogs at a dose of 10 mg/kg after intravenous administration; format: functional, Canis lupus familiaris; procedure, shortened: as §1
[4] = biological target: Histamine H1 receptor (Cavia porcellus) (UniProt P31389); assay: Relative antagonistic activity against Histamine H1 receptor
[5] = biological target: Histamine H1 receptor (Cavia porcellus) (UniProt P31389); assay: Relative antagonistic activity against Histamine H1 receptor, NA is Inactive
[6] = Log distribution coefficient between 1-octanol and aqueous buffer at pH of 7.4.; format: physicochemical; details: 1-octanol/aqueous buffer, pH 7.4
Canis familiaris [7] = assay: Acid antisecretory activity against pentagastrin-stimulated Heidenhain pouch dogs after intravenous administration; format: functional; details: Canis lupus familiaris, read-out: ID50 (the source's name)
Procedure, shortened: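 Fasted, unanesthetized Heidenhain pouch dogs received a continuous pentagastrin infusion into a superficial leg vein at a near-maximal acid-stimulating dose. Gastric juice was collected at 30-min intervals, ten collections per dog. Acid was titrated on 1.0 mL to pH 7.4 with 0.1 N NaOH. Compound or vehicle was given iv at 90 min. ID50 came from linear regression of log dose on percent inhibition in n dogs.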

[8] = biological target: Histamine H2 receptor (Cavia porcellus) (UniProt P47747); assay: Antagonistic activity against histamine H2 receptor from guinea pig atrium; format: functional, tissue-based; details: Cardiac atrium
[9] = Log distribution coefficient between 1-octanol and aqueous buffer at pH of 9.2.; format: physicochemical; details: 1-octanol/aqueous buffer, pH 9.2
[10] = pKa ([…] constant) value at a physiological pH of 7.4; format: physicochemical; details: pH 7.4
Procedure, shortened: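 Ionisation constants taken as the observed pH1/2 from titration at 23 °C. The dihydrochloride salts were titrated in water, and the free bases in 1:1 methanol–water.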

[11] = Log distribution coefficient between 1-octanol and aqueous buffer at specified pH of 9.2.; details: 1-octanol/aqueous buffer, pH 9.2
Canis familiaris [12] = assay: Acid antisecretory activity against pentagastrin-stimulated Heidenhain pouch dogs at a dose of 25 mg/kg after intravenous administration; format: functional, Canis lupus familiaris; procedure, shortened: as §1
Canis familiaris [13] = assay: Acid antisecretory activity against pentagastrin-stimulated Heidenhain pouch dogs at a dose of 23 mg/kg after intravenous administration; format: functional, Canis lupus familiaris; procedure, shortened: as §1

Histamine H2 receptor (Cavia porcellus), sequence (P47747 whole entry): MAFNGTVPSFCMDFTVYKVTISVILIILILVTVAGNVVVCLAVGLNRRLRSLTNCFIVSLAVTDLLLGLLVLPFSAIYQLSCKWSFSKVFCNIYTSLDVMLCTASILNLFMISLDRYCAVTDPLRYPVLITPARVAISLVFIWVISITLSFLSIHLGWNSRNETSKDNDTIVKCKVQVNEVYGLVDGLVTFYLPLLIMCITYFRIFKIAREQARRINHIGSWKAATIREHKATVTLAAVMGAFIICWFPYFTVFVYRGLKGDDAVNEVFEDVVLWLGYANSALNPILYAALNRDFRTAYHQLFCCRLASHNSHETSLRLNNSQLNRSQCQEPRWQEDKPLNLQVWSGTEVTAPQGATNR
Histamine H1 receptor (Cavia porcellus), sequence (P31389 whole entry): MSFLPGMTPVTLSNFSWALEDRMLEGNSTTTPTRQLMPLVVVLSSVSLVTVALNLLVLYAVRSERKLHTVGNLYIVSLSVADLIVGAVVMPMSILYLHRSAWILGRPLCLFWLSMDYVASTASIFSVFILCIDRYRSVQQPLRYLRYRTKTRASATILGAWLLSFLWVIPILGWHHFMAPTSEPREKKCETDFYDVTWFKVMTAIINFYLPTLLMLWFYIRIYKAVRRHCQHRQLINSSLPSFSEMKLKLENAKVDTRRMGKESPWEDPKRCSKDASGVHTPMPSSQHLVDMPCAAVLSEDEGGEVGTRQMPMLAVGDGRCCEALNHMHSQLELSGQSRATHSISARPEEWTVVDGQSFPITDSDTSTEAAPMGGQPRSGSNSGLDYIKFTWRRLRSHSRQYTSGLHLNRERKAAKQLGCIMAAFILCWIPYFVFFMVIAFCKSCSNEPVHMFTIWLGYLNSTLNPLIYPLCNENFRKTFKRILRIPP

SMILES: c1ccc(CN(Cc2c[nH]cn2)c2ccccc2)cc1
Relative activity [4]: > 0.5

SMILES: CN(C)CCN(Cc1ccccc1)Cc1ccccc1
Activity [5]: inactive

SMILES: CN(C)CCN(Cc1ccccc1)c1ccccc1
Relative activity [4]: 1

SMILES: CN/C(=N\CCSCc1nc[nH]c1C)NC#N [CIMETIDINE]
ED50 (Canis familiaris [7]): 1.02 mg/kg
pKa [10]: 7.02
logD [9]: 0.4
logD [11]: 0.54

SMILES: c1ccc(CN(CC2=NCCN2)c2ccccc2)cc1
Relative activity [4]: > 1

SMILES: c1ccc(CN(CCc2c[nH]cn2)Cc2ccccc2)cc1
Relative activity [4]: 0.01

The next lines start with results.

KB [1]: inactive
SMILES: Nc1n[nH]c(Cc2ccccn2)n1
Max inhibition (Canis familiaris [2]): 18%
Max inhibition (Canis familiaris [3]): 0%

KB [1]: inactive
SMILES: Nc1n[nH]c(-c2ccccn2)n1
Max inhibition (Canis familiaris [2]): 0%
Max inhibition (Canis familiaris [3]): 0%

logD [6]: 1.13
Kb [8]: 235 nM
logD [9]: 0.97
SMILES: CCNc1cc(-c2n[nH]c(N)n2)ccn1
ED50 (Canis familiaris [7]): 0.87 mg/kg

KB [1]: inactive
SMILES: Nc1n[nH]c(Cc2cccnc2)n1
Max inhibition (Canis familiaris [3]): 0%

logD [6]: 0.11
Kb [8]: 2220 nM
logD [9]: -0.06
SMILES: Nc1cc(-c2n[nH]c(N)n2)ccn1
ED50 (Canis familiaris [7]): 2.35 mg/kg

KB [1]: inactive
SMILES: Nc1n[nH]c(Cc2ccncc2)n1
Max inhibition (Canis familiaris [12]): 30%
Max inhibition (Canis familiaris [3]): 26%

Kb [8]: 41900 nM
SMILES: Nc1n[nH]c(-c2ccncc2)n1
Max inhibition (Canis familiaris [3]): 43%
Max inhibition (Canis familiaris [13]): 73%

KB [1]: inactive
SMILES: Nc1n[nH]c(-c2cccnc2)n1
Max inhibition (Canis familiaris [12]): 11%
Max inhibition (Canis familiaris [3]): 22%
